# According to ChEMBL document CHEMBL3243954 (J Med Chem, 1979):
# Experiments:
# Brain [1] = experiment: Drug uptake albino mouse brain at 10 mg equivalent of oxazepam/kg, iv after 2 mins measured per gm of tissue by thin-layer chromatography; assay type: ADME, organism-based; conditions: in vivo
# Brain [2] = experiment: Drug uptake albino mouse brain at 10 mg equivalent of oxazepam/kg, iv after 5 mins measured per gm of tissue by thin-layer chromatography; assay type: ADME, organism-based; conditions: in vivo
# Brain [3] = experiment: Drug uptake albino mouse brain at 10 mg equivalent of oxazepam/kg, iv after 10 mins measured per gm of tissue by thin-layer chromatography; assay type: ADME, organism-based; conditions: in vivo
# Brain [4] = experiment: Drug uptake albino mouse brain at 10 mg equivalent of oxazepam/kg, iv after 20 mins measured per gm of tissue by thin-layer chromatography; assay type: ADME, organism-based; conditions: in vivo
# Brain [5] = experiment: Drug uptake albino mouse brain at 10 mg equivalent of oxazepam/kg, iv after 30 mins measured per gm of tissue by thin-layer chromatography; assay type: ADME, organism-based; conditions: in vivo, 0.5 h
# Brain [6] = experiment: Drug uptake albino mouse brain at 10 mg equivalent of oxazepam/kg, iv after 40 mins measured per gm of tissue by thin-layer chromatography; assay type: ADME, organism-based; conditions: in vivo
# Brain [7] = experiment: Drug uptake albino mouse brain at 10 mg equivalent of oxazepam/kg, iv after 60 mins measured per gm of tissue by thin-layer chromatography; assay type: ADME, organism-based; conditions: in vivo, 1 h
# Brain [8] = experiment: Drug uptake albino mouse brain at 10 mg equivalent of oxazepam/kg, iv after 90 mins measured per gm of tissue by thin-layer chromatography; assay type: ADME, organism-based; conditions: in vivo, 1.5 h
# Brain [9] = experiment: Drug uptake albino mouse brain at 10 mg equivalent of oxazepam/kg, iv after 120 mins measured per gm of tissue by thin-layer chromatography; assay type: ADME, organism-based; conditions: in vivo, 2 h
# Brain [10] = experiment: Drug uptake albino mouse brain at 10 mg equivalent of oxazepam/kg, iv after 240 mins measured per gm of tissue by thin-layer chromatography; assay type: ADME, organism-based; conditions: in vivo, 4 h
# [11] = Retardation factor, Rm of the compound by thin-layer chromatography; assay type: physicochemical
# Brain [12] = experiment: Drug uptake albino mouse brain at 5 mg equivalent of oxazepam/kg, iv after 3 mins measured per gm of tissue by thin-layer chromatography; assay type: ADME, organism-based; conditions: in vivo, 0.05 h
# Brain [13] = experiment: Drug uptake albino mouse brain at 5 mg equivalent of oxazepam/kg, iv after 5 mins measured per gm of tissue by thin-layer chromatography; assay type: ADME, organism-based; conditions: in vivo
# Brain [14] = experiment: Drug uptake albino mouse brain at 5 mg equivalent of oxazepam/kg, iv after 10 mins measured per gm of tissue by thin-layer chromatography; assay type: ADME, organism-based; conditions: in vivo
# Brain [15] = experiment: Drug uptake albino mouse brain at 5 mg equivalent of oxazepam/kg, iv after 20 mins measured per gm of tissue by thin-layer chromatography; assay type: ADME, organism-based; conditions: in vivo
# Brain [16] = experiment: Drug uptake albino mouse brain at 5 mg equivalent of oxazepam/kg, iv after 40 mins measured per gm of tissue by thin-layer chromatography; assay type: ADME, organism-based; conditions: in vivo
# Brain [17] = experiment: Drug uptake albino mouse brain at 5 mg equivalent of oxazepam/kg, iv after 60 mins measured per gm of tissue by thin-layer chromatography; assay type: ADME, organism-based; conditions: in vivo, 1 h
# Brain [18] = experiment: Drug uptake albino mouse brain at 5 mg equivalent of oxazepam/kg, iv after 120 mins measured per gm of tissue by thin-layer chromatography; assay type: ADME, organism-based; conditions: in vivo, 2 h
# Brain [19] = experiment: Drug uptake albino mouse brain at 5 mg equivalent of oxazepam/kg, iv after 240 mins measured per gm of tissue by thin-layer chromatography; assay type: ADME, organism-based; conditions: in vivo, 4 h
# Liver [20] = experiment: Drug metabolism in albino mouse liver assessed as total metabolite concentration at 5 mg equivalent of oxazepam/kg, iv after 1 min by thin layer chromatography; assay type: ADME, organism-based; conditions: in vivo
# Method in brief: (§1)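 Liver was dried and its total radioactivity, the sum of metabolites, was measured on a carbon-tritium analyzer. Values are means of four mice (±SE).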
# Liver [21] = experiment: Drug metabolism in albino mouse liver assessed as total metabolite concentration at 5 mg equivalent of oxazepam/kg, iv after 3 mins by thin layer chromatography; assay type: ADME, organism-based; conditions: in vivo, 0.05 h; method in brief: as §1
# Liver [22] = experiment: Drug metabolism in albino mouse liver assessed as total metabolite concentration at 5 mg equivalent of oxazepam/kg, iv after 5 mins by thin layer chromatography; assay type: ADME, organism-based; conditions: in vivo; method in brief: as §1
# Liver [23] = experiment: Drug metabolism in albino mouse liver assessed as total metabolite concentration at 5 mg equivalent of oxazepam/kg, iv after 10 mins by thin layer chromatography; assay type: ADME, organism-based; conditions: in vivo; method in brief: as §1
# Brain [24] = experiment: Drug uptake albino mouse brain at 5 mg equivalent of oxazepam/kg, iv after 1 min measured per gm of tissue by thin-layer chromatography; assay type: ADME, organism-based; conditions: in vivo
# esterase = experiment: (§2) Drug metabolism in mouse liver microsomes assessed as rate of esterase-mediated compound hydrolysis by pH stat based titrimetric analysis; assay type: ADME; conditions: liver microsomes
# [25] = Drug metabolism in mouse liver microsomes assessed as rate of esterase-mediated compound hydrolysis measured per mg of protein by pH stat based titrimetric analysis; assay type: ADME
# [26] = as §2; assay type: ADME; conditions: microsomes
# Mus musculus [27] = experiment: Antimetrazol activity in iv dosed mouse assessed as inhibition of metrazol-induced tonic-extensor seizures administered 30 mins prior to metrazol challenge; assay type: functional
# Method in brief: (§3)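 Mice dosed iv with the ester in aqueous solution containing under 10% chremofor. Metrazol 125 mg/kg sc was given 30 or 60 min after the ester. ED50 is the dose preventing tonic-extensor seizures in 50% of mice, derived by probit analysis.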
# Mus musculus [28] = experiment: Antimetrazol activity in iv dosed mouse assessed as inhibition of metrazol-induced tonic-extensor seizures administered 60 mins prior to metrazol challenge; assay type: functional; method in brief: as §3
# Mus musculus [29] = experiment: Muscle relaxant activity in iv dosed mouse after 30 mins by rotarod test; assay type: ADME, organism-based; conditions: in vivo, 0.5 h
# Mus musculus [30] = experiment: Muscle relaxant activity in iv dosed mouse after 60 mins by rotarod test; assay type: ADME, organism-based; conditions: in vivo, 1 h
# Mus musculus [31] = organism: Mus musculus; experiment: Ratio of ED50 for muscle relaxant activity in mouse to ED50 for antimetrazol activity in mouse measured after 30 mins
# Mus musculus [32] = organism: Mus musculus; experiment: Ratio of ED50 for muscle relaxant activity in mouse to ED50 for antimetrazol activity in mouse measured after 60 mins
# [33] = Mus musculus, iv, read-out: ED50
SMILES,Rm [11],Drug uptake (Brain [12]) [nmol],Drug uptake (Brain [13]) [nmol],Drug uptake (Brain [14]) [nmol],Drug uptake (Brain [15]) [nmol],Drug uptake (Brain [16]) [nmol],Drug uptake (Brain [17]) [nmol],Drug uptake (Brain [18]) [nmol],Drug uptake (Brain [19]) [nmol],Vmax [25] [nmol/min],further results
CCC(CC)C(=O)OC1N=C(c2ccccc2)c2cc(Cl)ccc2N[14C]1=O (stereo unspecified),0.46,–,–,–,–,–,–,–,–,–,Drug uptake (Brain [1]): 0.8 nmol; Drug uptake (Brain [2]): 2 nmol; Drug uptake (Brain [3]): 4.8 nmol; Drug uptake (Brain [4]): 7.8 nmol; Drug uptake (Brain [5]): 12.1 nmol; Drug uptake (Brain [6]): 18 nmol; Drug uptake (Brain [7]): 23.1 nmol; Drug uptake (Brain [8]): 20.9 nmol; Drug uptake (Brain [9]): 20 nmol; Drug uptake (Brain [10]): 13.5 nmol
O=C(CCCc1ccccc1)OC1N=C(c2ccccc2)c2cc(Cl)ccc2N[14C]1=O (stereo unspecified),0.65,0.9,0.8,2.9,6.5,9.5,9.6,15.1,12.2,–,Drug metabolism (Liver [20]): 80.7 nmol/g; Drug metabolism (Liver [21]): 85.9 nmol/g; Drug metabolism (Liver [22]): 82.3 nmol/g; Drug metabolism (Liver [23]): 40.4 nmol/g; Drug uptake (Brain [24]): 0.4 nmol
O=C(CCc1ccccc1)OC1N=C(c2ccccc2)c2cc(Cl)ccc2N[14C]1=O (stereo unspecified),0.5,0.8,1.4,2.2,7.1,12.1,13.6,12.2,6.6,–,Drug metabolism (Liver [20]): 40.7 nmol/g; Drug metabolism (Liver [21]): 45.6 nmol/g; Drug metabolism (Liver [22]): 34.7 nmol/g; Drug metabolism (Liver [23]): 32.6 nmol/g; Drug uptake (Brain [24]): 0.5 nmol
O=C(Cc1ccccc1)OC1N=C(c2ccccc2)c2cc(Cl)ccc2NC1=O (stereo unspecified),–,–,–,–,–,–,–,–,–,12.2,Km (esterase): 22.7 µM
CC(Cc1ccccc1)C(=O)OC1N=C(c2ccccc2)c2cc(Cl)ccc2NC1=O (racemic),–,–,–,–,–,–,–,–,–,2.4,Km [26]: 8.3 µM; ED50 (Mus musculus [27]): 0.51 mg/kg; ED50 (Mus musculus [28]; [33]): 0.66 mg/kg; ED50 (Mus musculus [29]): 3.75 mg/kg; ED50 (Mus musculus [30]): 4.01 mg/kg; Ratio ED50 (Mus musculus [31]): 7.4; Ratio ED50 (Mus musculus [32]): 6.1
CC(Cc1ccccc1)C(=O)OC1N=C(c2ccccc2)c2cc(Cl)ccc2N[14C]1=O (racemic),0.64,1.3,–,4.7,5.4,10,13,14.2,5.5,–,–
"CC(Cc1ccccc1)C(=O)OC1N=C(c2ccccc2)c2cc(Cl)ccc2NC1=O (single isomer, unassigned; (-))",–,–,–,–,–,–,–,–,–,2.6,Km [26]: 8.7 µM; ED50 (Mus musculus [27]): 0.81 mg/kg; ED50 (Mus musculus [28]): 0.92 mg/kg; ED50 (Mus musculus [29]): 2.86 mg/kg; ED50 (Mus musculus [30]): 2.2 mg/kg; Ratio ED50 (Mus musculus [31]): 3.5; Ratio ED50 (Mus musculus [32]): 2.4
"CC(Cc1ccccc1)C(=O)OC1N=C(c2ccccc2)c2cc(Cl)ccc2N[14C]1=O (single isomer, unassigned; (-))",–,0.8,1.6,4.6,6.7,11.8,14.8,13.7,12.2,–,–
CC(Cc1ccccc1)C(=O)OC1N=C(c2ccccc2)c2cc(Cl)ccc2NC1=O (stereo in doubt; 11),–,–,–,–,–,–,–,–,–,7.3,Km [26]: 25 µM; ED50 (Mus musculus [27]): 0.39 mg/kg; ED50 (Mus musculus [28]): 0.82 mg/kg; ED50 (Mus musculus [29]): 2.67 mg/kg; ED50 (Mus musculus [30]): 3.83 mg/kg; Ratio ED50 (Mus musculus [31]): 6.8; Ratio ED50 (Mus musculus [32]): 4.7
CC(Cc1ccccc1)C(=O)OC1N=C(c2ccccc2)c2cc(Cl)ccc2N[14C]1=O (stereo in doubt; [14C]-11),–,2.1,2.6,5.6,7.7,10.8,12.8,11.7,7.2,–,–
O=C1Nc2ccc(Cl)cc2C(c2ccccc2)=NC1O (stereo unspecified) [OXAZEPAM],–,–,–,–,–,–,–,–,–,–,ED50 (Mus musculus [27]; [33]): 0.18 mg/kg; ED50 (Mus musculus [28]; [33]): 0.39 mg/kg
